Most compounds without a hit are left out; they make up all but 4.6% or so of the library.
NALP1 yeast inh = blocks the NALP1 inflammasome reconstituted in yeast. inhibition, % at 10 µM. 0.61% of 280,000 active. S. cerevisiae NALP1/ASC/caspase-1 growth, X-gal OD620, 72 h; in the data active = inhibition mostly above about 24%, no sharp cut-off; inactive = mostly below about 32%
PolyA inh = inhibitors of polyadenylation in S. cerevisiae; 0.02% of 300,000 active; activity score, % at 12 µM; AID 1875; S. cerevisiae SKY197-pL101 polyadenylation reporter, beta-gal luminescence; efflux-impaired pdr1/pdr3 knockout yeast; score 100 = 6 SD above DMSO;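 active = lowest replicate activity score at least 50, where 100 means six control SD above control mean; inconclusive = lowest score under 50 but half or more replicates reach 50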;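 also: yeast exposed to compound for 9 h at 30 °C; higher score means more reporter readthrough which indicates perturbed polyadenylation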
NLRP3 yeast inh = inhibitors of NALP3 inflammasome in yeast; inhibition, % at 10 µM; 0.39% of 330,000 active; Yeast reconstituted NLRP3/ASC/caspase-1, beta-gal luminescence, 24 h;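 active = inhibition of 50% or more; inactive = inhibition below 50%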;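 also: plate controls were induced DMSO wells for no effect and uninduced yeast grown without galactose for full effect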
ALR inh = blocks human ALR sulfhydryl oxidase activity | P55789 | purified ALR, DTT oxidation, H2O2 HRP-luminol luminescence | inhibition, % (concentration not given with the values) | 3.8% of 290,000 active;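 active = mean replicate inhibition above about 79%, with every replicate also reaching it, limit read from the data; inconclusive = only one of the two criteria met; inactive = mean below limit and not every replicate reaching it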
Target sequence (P55789 whole entry, looked up): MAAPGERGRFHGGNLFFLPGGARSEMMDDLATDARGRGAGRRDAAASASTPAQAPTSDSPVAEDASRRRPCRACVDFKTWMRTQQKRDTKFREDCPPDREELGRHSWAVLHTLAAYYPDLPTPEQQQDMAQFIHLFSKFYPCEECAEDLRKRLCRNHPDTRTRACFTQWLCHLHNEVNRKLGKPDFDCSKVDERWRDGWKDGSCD
Arr AP2 block = human beta-arrestin and AP2 interaction inhibition | AID 504490 | inhibition, % at 10 µM | FITC-arrestin peptide / GST-AP2 beads, flow cytometry; AP2 beta2 appendage carries R879A mutation | 0.31% of 340,000 active;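 active = inhibition above a set limit, near 3 SD of compounds lacking own fluorescence, cut at about 54% in these data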;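 also: plate controls were DMSO wells for no effect and 5 µM unlabelled arrestin peptide for full effect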
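Assay system: GST-AP2 R879A bound to glutathione beads, E. coli-expressed; Medium: PBS with 0.05% Tween 20 and 0.1% BSA; Also added: fluorescein-tagged arrestin peptide at 50 nM final; Timing: 12 min plus 1 h, RT; Measured by: flow cytometry, FL1 (488/535 nm); Evaluation: percent drop in bead-associated FITC signal.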
Pemphigus Ab inh = human desmoglein-3 autoantibody binding inhibition. binding (percent of control), % at 10 µM. P32926. 0.48% of 310,000 active. DSG3-coupled beads, scFv-anti-DSG3-GFP binding, flow cytometry; stronger effect = lower value;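 active = binding more than 3 SD below its plate's average and above zero; inconclusive = below that plate limit but binding exactly zero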;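 also: hits lower antibody fragment binding to DSG3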
* hit, by the source's call; u = inconclusive; x = no result given.

SMILES	NALP1 yeast inh	PolyA inh	NLRP3 yeast inh	ALR inh	Arr AP2 block	Pemphigus Ab inh
CCOc1ccccc1C(=O)NCC(=O)NNC(=O)c1cccc(S(=O)(=O)Nc2ccc(OC)cc2)c1	x	25	9	-2	-17	104
O=C(COC(=O)c1cncc(Br)c1)NCC12CC3CC(CC(C3)C1)C2	x	x	25	x	16	100
Cn1c(Sc2ccc(C(=O)O)cc2[N+](=O)[O-])nnc1-c1ccccc1	-1	6	-8	-12	-9	119
Clc1ccccc1CSC1=NCCN1	3	8	7	x	10	104
Cc1cccc(CSCCNC(=O)CSCc2ccc([N+](=O)[O-])cc2)c1	21	7	15	-7	1	x
Oc1ccc(N2CCN(Cc3cc4c(cc3Br)OCCO4)CC2)cc1	-2	15	0	92*	0	115
CCC(=O)Nc1ccc(SC#N)cc1C	9	-18	21	98*	1	98
Cn1c2ccccc2c2cc(C(=O)N3CCN(CCO)CC3)sc21	21	9	11	99*	4	90
CCOc1ccc(N=c2scc(-c3ccccc3)n2CCO)cc1	7	-12	18	25	6	98
Cc1ccc(CCNC(=O)CS(=O)Cc2nc(-c3cccs3)oc2C)cc1 (stereo unspecified)	x	6	0	x	19	101
CN1CCN(C(=O)C2CCC(=O)N(Cc3cccc(C(F)(F)F)c3)C2)CC1 (stereo unspecified)	32*	3	2	-3	-6	u
O=C(/C=C/c1ccc(O)c(O)c1)O[C@@H]1C[C@](O)(C(=O)O)C[C@@H](O)[C@H]1O	x	20	10	100*	1	114
O=C(CCN1C(=O)/C(=C\c2ccccc2Cl)SC1=S)N1CCN(c2ccccc2)CC1	29*	16	23	-8	31	97
O=C(COC(=O)c1cc[n+]([O-])cc1)Nc1ccc(SC(F)F)cc1	x	-20	3	95*	34	100
CSCCC(=O)N1CCCC(N(C)CCc2ccccc2)C1 (stereo unspecified)	3	-5	18	x	39	108
N#CCC(=O)Nc1ccc(C(=O)OCC(=O)NCc2ccc3c(c2)OCO3)cc1	x	x	15	99*	-6	99
Cc1ccc(NC(=O)c2ccc(C(=O)c3ccccc3)cc2)nc1	x	-3	38	37	-10	106
Cc1cccc(NC(=S)NNC(=O)CCn2nc(C)c([N+](=O)[O-])c2C)c1	-16	10	23	4	5	106
O=C(Nc1ccccc1N1CCCC1)c1ccccc1F	-3	-6	-5	98*	-11	98
CC1CN(S(=O)(=O)c2ccc(CN3C(=O)c4cccnc4C3=O)s2)c2ccccc2O1 (stereo unspecified)	21	-5	23	-3	3	104
O=C(CCSc1nc2cc(Cl)ccc2o1)N1CCOCC1	46	u	4	99*	3	100
Cc1cccc(CSc2nnc(-c3ccco3)o2)c1	18	-50	36	-4	-11	101
COc1cc2ccc(C(=O)O)cc2cc1OC	x	x	x	x	x	99
CCCCOc1ccc(/C(N)=N/O)cc1	28	-18	17	99*	13	105
Nc1cc2c(cc1C(=O)c1ccccc1)OCCO2	8	-19	17	98*	2	100
SMILES	NALP1 yeast inh	PolyA inh	NLRP3 yeast inh	ALR inh	Arr AP2 block	Pemphigus Ab inh
O=C(O)c1[nH]c2ccccc2c1-c1ccccc1	3	-7	6	98*	-1	104
OC1CCN(Cc2cccc(Oc3ccccc3)c2)CC1	22	-9	14	98*	-5	104
Cc1ccc(-n2c(=O)c(C#N)cc3c(=O)n4cccc(C)c4nc32)cc1	37*	-11	13	-2	-2	98
CCCCn1c(NCc2cc(C)ccc2O)nc2ccccc21	x	x	x	x	x	96
CC(=O)Nc1ccc(SCC(=O)c2cc(C)ccc2C)cc1	8	5	29	98*	16	90
COc1ccc(CCNCC(O)COc2cccc(Br)c2)cc1OC (stereo unspecified)	x	-12	1	-7	2	101
COc1ccc(S(=O)(=O)n2nc(-c3ccc(Cl)cc3)cc2N)cc1	x	-13	15	-7	0	89
COc1cccc(/C=C2\Oc3cc(OCC(=O)N4Cc5ccccc5C[C@H]4C(=O)O)ccc3C2=O)c1	-2	-6	11	99*	-1	108
NCCCCCc1nnc(SCC(=O)Nc2cccc(Cl)c2)o1	6	-3	21	92*	1	105
Oc1[nH]c2ccccc2c1N=Nc1nc2ccccc2s1	11	-18	36	88*	-4	98
COc1cc(/C=C2\SC(=S)N(NC(=O)c3ccncc3)C2=O)ccc1O	-19	92*	12	99*	-9	99
CC(C)NC(=O)CC(c1ccccc1)c1cc(Br)ccc1O (stereo unspecified)	40*	-9	1	7	4	100
COc1cc(C2N=C(c3ccccc3)NO2)cc(Br)c1O (stereo unspecified)	9	4	7	98*	x	95
CCOC(=O)N1CCN(C(=O)CCCn2c(=S)[nH]c3ccccc3c2=O)CC1	x	8	25	60	3	x
Cc1cc(OCC(=O)NCCCN2CCCC2=O)c2c(C)c(C)c(=O)oc2c1	16	23	8	19	-16	91
CCOc1ccc(N2CC(C(=O)OCC(=O)c3ccc(OC)cc3)CC2=O)cc1 (stereo unspecified)	3	-5	2	-14	-1	99
CCn1c(SCC(=O)Nc2ccc(C)cc2)nc2sc3c(c2c1=O)CCN(C)C3	25	-17	13	99*	15	100
CC(C)(C)C(=O)N1CCc2cc(-c3csc(N)n3)ccc21	7	-18	12	99*	3	109
O=C(CCN1C(=O)/C(=C\c2ccccc2F)SC1=S)N1CCCCC1	-5	0	25	-5	1	110
COC(=O)CSc1[nH]c2cc(C)ccc2c1[N+](=O)[O-]	-1	6	-7	x	4	88
COC(=O)/C=C/C(=O)Nc1ccc(O)c(Cl)c1	25	7	12	100*	2	80
COc1ccc(N2C(=O)CC(NNc3ncc(Cl)cc3Cl)C2=O)cc1 (stereo unspecified)	-11	-5	-4	84*	7	x
CCOC(=O)c1c(C)oc2c1c1c(c3ccccc32)OCN(CCCC(=O)O)C1	5	-9	22	91*	-1	103
O=C(CCC(=O)OCC(=O)c1ccc([N+](=O)[O-])cc1)NC1CCCCC1	29	9	2	80*	4	98
O=S(=O)(c1cccs1)N1CCN(c2ccccn2)CC1	5	8	6	4	-2	80*
COc1ccc(Br)cc1CSC(=N)N	7	6	-12	99*	30	96

Assay outcomes deposited in PubChem by several laboratories.
